RTF Ca sens act – cardiac RTF calcium sensitivity activators, primary screen, biochemical, IANBD-TnC fluorescence, EC20 calcium | IANBD-labeled TnC RTF fluorescence at EC20 calcium; 0% EC20 calcium, 100% full calcium | 340,000 compounds, 0.24% hits | Troponin I, cardiac muscle (Homo sapiens) + Troponin T, cardiac muscle (Homo sapiens) + … | activation, % at 7.2 µM;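 active = activation above the mean over all tested compounds plus 3 SD, cut at about 30% in these data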;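 also: rise in fluorescence read as greater calcium sensitivity of cardiac thin filaments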
Efflux pump inh – inhibitors of Candida efflux pumps in yeast, primary screen, S. cerevisiae, Nile Red, multiplex. S. cerevisiae Candida pump triplex. inhibition, % at 10 µM. 330,000 compounds, 0.44% hits. AID 485275, 2010;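 active = plate passing quality check with inhibition over a set limit, or well fluorescence over plate mean plus 4 SD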;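 also: Nile Red retained in pooled yeast measured as flow cytometry median fluorescence; higher means more Nile Red kept so more efflux inhibition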
UCH37 inh – inhibitors of human UCH37 deubiquitinase, primary screen, biochemical, Ub-AMC cleavage, fluorescence; Ubiquitin carboxyl-terminal hydrolase isozyme L5 (Homo sapiens), Q9Y5K5; purified proteasome/UCH37; inhibition, % (concentration not given with the values); 330,000 compounds, 0.33% hits; AID 588478, 2011;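 active = mean inhibition over replicate wells above about 20%, limit read from the data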
Target sequence (Q9Y5K5 whole entry, looked up): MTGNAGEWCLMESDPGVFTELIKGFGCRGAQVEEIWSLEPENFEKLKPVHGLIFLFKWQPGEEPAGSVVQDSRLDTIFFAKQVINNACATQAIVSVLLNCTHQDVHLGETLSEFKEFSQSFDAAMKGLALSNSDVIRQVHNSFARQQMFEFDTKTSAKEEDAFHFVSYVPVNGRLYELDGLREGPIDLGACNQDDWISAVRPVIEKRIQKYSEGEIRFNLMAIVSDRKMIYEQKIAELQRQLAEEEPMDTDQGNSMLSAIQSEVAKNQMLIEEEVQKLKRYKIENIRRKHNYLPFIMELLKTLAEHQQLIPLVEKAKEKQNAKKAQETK
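Material: human UCH37 enzyme supplied as purified proteasome complex / Amount: 0.15 nM proteasome as dispensed / Buffer or medium: pH 7.4 Tris-HCl (50 mM) with ovalbumin, ATP-MgCl2, DTT / Times: preincubation 30 min, reaction 25 min, room temperature / Technique: AMC fluorescence from Ub-AMC cleavage, excitation 355 nm, emission 460 nm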
ARNT-TACC3 inh – disruptors of ARNT/TACC3 protein interaction, primary screen, biochemical, AlphaScreen, single concentration. Transforming acidic coiled-coil-containing protein 3 (Homo sapiens), Q9Y6A5. AlphaScreen His-ARNT PAS-B/GST-TACC3 binding, luminescence; TACC3 fragment carries E629A point mutation. inhibition, % at 9.99 µM. 390,000 compounds, 0.66% hits;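 active = mean inhibition of replicates at least 50% and at least half of replicates each reaching 50%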
Mot1-301 SUMO – yeast Mot1-301 growth rescue at high temperature, primary screen, SUMOylation pathway inhibitor project, S. cerevisiae, ATP luminescence, 38.5C | AID 2716, 2010 | 320,000 compounds, 1% hits | growth rescue, % at 18.8 µM | S. cerevisiae Mot1-301 growth rescue; percent above DMSO median, 100 means doubled;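 active = every valid replicate shows activation above 250% relative to neutral control wells; inactive = the rest, any valid replicate at or below 250%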
RTF Ca sens inh – cardiac RTF calcium sensitivity inhibitors, primary screen, biochemical, IANBD-TnC fluorescence, EC70 calcium; AID 493244, 2011; 340,000 compounds, 0.12% hits; Troponin I, cardiac muscle (Homo sapiens) + Troponin T, cardiac muscle (Homo sapiens) + …; inhibition, % at 7.15 µM; IANBD-labeled cardiac RTF, Ca2+ fluorescence;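 active = inhibition above the mean inhibition of all tested compounds plus 3 SD, cut at about 17% in these data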;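 also: assay run at fixed EC70 calcium of 1.6 mM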
Mot1 SUMO dose – growth restoration of Mot1-301 yeast on galactose, dose response, SUMO pathway inhibitor project, whole organism, S. cerevisiae, ATP luminescence, cherry-picked samples; shares compounds with Mot1-301 SUMO; S. cerevisiae Mot1-301 galactose growth, 24 h; -100 = growth of slx-deleted rescue strain; growth activity, percent, % at 42 µM; 2,300 tested, under 10 active;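 active = Signal drops as the depositor expects, and the fitted half-maximal dose is no more than ten times the top valid tested dose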;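 also: more negative values mean stronger growth rescue toward the control strain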
A number is an active result; . = inactive; / = not tested or not shown; + = active, no number. Most compounds without a hit are left out; they make up all but 2.1% or so of the library.

SMILES	RTF Ca sens act	Efflux pump inh	UCH37 inh	ARNT-TACC3 inh	Mot1-301 SUMO	RTF Ca sens inh	Mot1 SUMO dose
COc1ccc(CNC(=O)c2cc(=O)c3cc(C)cc(C)c3o2)cc1	.	.	.	.	+	.	.
Cc1nc(NN=Cc2ccc(O)cc2O)cc(N2CCOCC2)n1	/	/	.	/	/	/	/
COc1cc(C2C(C#N)=C(N)Oc3c2ccc2ccccc32)ccc1OCC(=O)Nc1ccc(C)cc1 (stereo not drawn)	.	.	.	.	.	.	/
COc1ccc(S(=O)(=O)/N=C2/NC(=O)/C(=C\c3cc(OC)c(OC)cc3[N+](=O)[O-])S2)cc1	.	.	.	.	.	.	/
COc1ccc(NC(=O)C2CCCN(C(=O)Nc3cccc(OC)c3)C2)cc1 (stereo not drawn)	.	.	.	.	381	.	.
Cc1cccc(NC(=S)NC(=O)/C=C/c2ccco2)c1	.	.	.	/	706	.	.
O=C(NCc1ccccn1)C(=O)NN=Cc1ccccc1O	/	/	.	/	/	/	/
CC(C)(C)OC(=O)NCCc1nnc(SCc2ccccc2)o1	/	.	.	/	.	/	/
Cc1ccc(NC(=O)CSCC(=O)Nc2ccccc2N2CCCC2)cc1	.	.	.	.	421	.	.
O=c1c2ccccc2nc(COc2ccccc2)n1N=Cc1cn[nH]c1-c1ccccc1	/	/	.	/	/	/	/
COc1ccc2cc(C#N)c(Nc3cccc(F)c3)nc2c1	.	.	/	.	572	.	.
CC(C)CCn1c(=O)c2ccccc2c2ccccc2c1=O	.	.	.	/	+	.	.
CC(=O)Nc1cccc(OCC(O)Cn2c(C)nc3ccccc32)c1 (stereo not drawn)	.	.	.	.	655	.	.
CCC(=O)N1CCc2cc(S(=O)(=O)CCC(=O)Nc3cccc(C)n3)ccc21	.	.	.	.	+	.	.
O=C(O)COc1ccccc1C=NNC(=O)COc1ccc(-c2ccccc2)cc1	/	/	.	/	/	/	/
O=C(O)C1C2CCC(O2)C1C(=O)NCCC1=CCCCC1 (stereo not drawn)	.	.	.	.	364.1	.	.
Cc1ccc(C)c(NC(=S)NN=C2CCc3ccccc32)c1	/	/	.	/	/	/	/
CC(=NNC(=O)CSc1nc(C)[nH]c1[N+](=O)[O-])c1ccc(F)cc1	/	/	.	/	/	/	/
CNCCCOc1ccc(C(C)(C)c2ccccc2)cc1	/	/	.	/	/	/	/
COc1ccc(CC(=O)NCC(=O)NN=Cc2sccc2C)cc1	/	/	.	/	/	/	/
CC(C)(C)c1ccc(C(=O)NCCC(=O)N2CCN(c3ncccn3)CC2)cc1	.	.	.	.	552	.	.
COc1cc(/C=N/NC(=O)c2cccc([N+](=O)[O-])c2)ccc1O	.	.	/	.	+	.	.
CCN(CC)c1ccc(/C=N\NC(N)=O)cc1	.	.	/	.	.	.	/
Cc1cc(C)n(-c2nc3ccccc3nc2N2CCN(C(=O)c3ccccc3)CC2)n1	.	.	.	.	497.3	.	.
N/C(=N\N=C\c1ccc(O)cc1)c1nonc1N	.	.	/	.	488	.	.
SMILES	RTF Ca sens act	Efflux pump inh	UCH37 inh	ARNT-TACC3 inh	Mot1-301 SUMO	RTF Ca sens inh	Mot1 SUMO dose
C(=Nn1cnnc1)c1cccnc1	/	/	.	/	/	/	/
COc1ccc(C=NNC(=O)c2cc(-c3ccc4c(c3)OCO4)n[nH]2)cc1OC	/	/	.	/	/	/	/
CCCCN(C)C(=O)CCC(=O)Nc1ccc2nc(N3CCN(C)CC3)cc(C)c2c1	.	.	.	.	448.9	.	.
Cc1nnc(SCC(=O)NC(C)(C)C)n1NCc1ccc(Cl)cc1	.	.	.	.	785	.	.
Cc1cc(C)n(CC(=O)NN=Cc2ccccn2)n1	/	/	.	/	/	/	/
CC[n+]1c(/C=C(\C)SC)sc2ccccc21	.	.	.	.	540	.	.
NC(=NOC(=O)Oc1ccccc1)c1ccc([N+](=O)[O-])cc1	/	/	.	/	/	/	/
O=C(NN1C(=O)/C(=C/c2cccs2)SC1=S)c1ccccc1	.	.	.	.	.	.	/
C[C@@]12C(=O)Nc3ccc(Br)cc3C(=O)N1[C@H]1c3ccccc3OC[C@@H]1[C@@H]2c1ccccc1	.	.	/	.	+	.	.
Clc1ccc(CON=Cc2c(-c3ccccc3)nc3n2CCS3)c(Cl)c1	/	/	.	/	/	/	/
COc1ccc(N2C(=O)CSC23C(=O)N2c4c(cccc43)C(C)=CC2(C)C)cc1 (stereo not drawn)	.	.	.	.	.	.	/
CCN1C(=O)CSC1=Nc1ccc(OC)cc1	.	.	.	.	.	.	/
Cc1ccc(SCCNC(=O)CN2C(=O)c3ccccc3S2(=O)=O)cc1	.	.	.	.	397.8	.	.
CC1=Nc2ccccc2/C1=C\c1nc(-c2ccccc2)oc1O	.	.	.	.	623	.	.
O=C1c2ccccc2C(=O)N1CCSc1ccccc1	.	.	.	.	+	.	.
O=C(Cc1ccc(Cl)cc1Cl)OCC(=O)c1ccc[nH]1	.	.	.	.	580.6	.	.
NC(=O)c1cc2ccccc2oc1=NNC(=O)c1cccc(Cl)c1	/	/	.	/	/	/	/
C=CCN1C(=O)/C(=C2/Sc3ccccc3N2CC)SC1=S	.	.	.	.	.	.	/
O=C(O)CCSc1ccc([N+](=O)[O-])cc1[N+](=O)[O-]	.	.	/	.	363	.	.
O=C(Nc1nnc(-c2ccncc2)o1)c1cccc(N2C(=O)CCC2=O)c1	.	.	.	/	.	.	/
Cc1ccc(C(=O)N2CC(C)OC(C)C2)cc1[N+](=O)[O-] (stereo not drawn)	.	.	.	.	.	.	/
N=C1SCC(=O)N1N=Cc1ccccc1	/	/	.	/	/	/	/
